Reference: ChEMBL document CHEMBL4261577, “CureCuma-cationic curcuminoids with improved properties and enhanced antimicrobial photodynamic activity” (Eur J Med Chem, 2018)
Calls of active or inactive are those of the source. No cut-off for these calls is given here.

Legend:
[1] = test system: Escherichia coli; test: Photodynamic antibacterial activity against Escherichia coli ATCC 25922 assessed as CFU log reduction at 100 uM complexed with PVP in presence of LED irradiation at LED light at 33.8 J/cm2 relative to control; format: functional
[2] = test system: Escherichia coli; test: Photodynamic antibacterial activity against Escherichia coli ATCC 25922 assessed as reduction in bacterial burden at 50 uM complexed with PVP in presence of LED irradiation at LED light at 33.8 J/cm2; format: functional, organism-based
[3] = Drug level in 0.1 M phosphate buffer treated with curcumin at pH 7.2 at 37 degC after 30 mins by HPLC method; format: physicochemical; details: pH 7.2, 0.5 h
[4] = n-Octanol/sorensen buffer partition coefficient, log D of compound at 50 uM at pH 7 after 10 mins by shake-flask method; format: physicochemical
Procedure, shortened: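 Shake-flask at 25 °C: 50 µM photosensitizer in 10 mM Sörensen buffer pH 6.8 vigorously mixed with equal volume n-octanol for 10 min, phases separated by centrifugation; aqueous-phase absorbance before and after partitioning gives the coefficient.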

[5] = Stability of compound in diluted HCl at 50 uM after 4 hrs by UV-Vis spectrophotometric method; format: physicochemical; details: buffer
Procedure, shortened: (§1)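 UV-Vis spectra recorded after 4 h incubation in buffer solutions at different pH values, acidic down to pH 2 and alkaline above pH 10.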

[6] = Stability of compound in diluted NaOH at 50 uM after 4 hrs by UV-Vis spectrophotometric method; format: physicochemical; procedure, shortened: as §1
[7] = Aggregating behavior of compound at 1 to 2 mM by NMR analysis; format: physicochemical; details: 2000 µM
Procedure, shortened: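 1H NMR in D2O at 20, 10, 5, 2 and 1 mM; aggregation judged from signal shifts and multiplet changes in the aromatic region (6.5–8 ppm), referenced to external TMS, 400 MHz.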

[8] = test system: Escherichia coli; test: Dark toxicity in Escherichia coli ATCC 25922 assessed as decrease in viable cells at 50 uM relative to control; format: organism-based; details: in vivo
Procedure, shortened: (§2)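 E. coli ATCC25922 prepared as for phototoxicity (2 h subculture, DPBS resuspension), incubated with photosensitizer at 37 °C, 175 rpm, but kept in foil-wrapped plates without illumination; CFU counted from serial dilutions on Todd-Hewitt/yeast extract agar after overnight 37 °C, compared against untreated, unilluminated control; three biological replicates.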

[9] = test system: Staphylococcus aureus; test: Photodynamic antibacterial activity against Staphylococcus aureus ATCC 25923 assessed as CFU log reduction at 50 uM irradiated for 5 mins in presence of blueV lamp irradiation at 5.3 J/cm2 and measured after 24 hrs; format: functional
Procedure, shortened: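 S. aureus ATCC25923 grown aerobically at 37 °C in Mueller-Hinton broth, pelleted and resuspended in distilled water to OD600 0.6 (~10^8 cells/mL); incubated 1 min with photosensitizer in 96-well plates, irradiated with BlueV source (390–460 nm, 20 mW/cm²) to 5.3 J/cm²; CFU by Miles-Misra on Mueller-Hinton agar after 24 h at 37 °C; log reduction versus untreated control; ≥3 replicates.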

[10] = Photodegradation of compound in water at 10 uM in presence of LED illumination at 5.6 J/cm'2 for 10 mins by UV/VIS/NIR spectrometer; format: physicochemical; details: read-out: Drug degradation
Procedure, shortened: (§3)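 10 µM in water in a 1 cm quartz cuvette, illuminated at 435 nm with the bacterial-testing LED (9.4 mW/cm²); absorption spectra taken at set time intervals, chromophore band 380–460 nm followed; half-life from extrapolation.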

[11] = test system: Escherichia coli; test: Dark toxicity in Escherichia coli ATCC 25922 assessed as decrease in viable cells at 10 uM; format: organism-based; details: in vivo; procedure, shortened: as §2
[12] = Induction of reactive oxygen species formation assessed as singlet oxygen quantum yield at 2 uM measured over 20 mins by luminescence assay; format: functional; details: in the assay text read “over 50 secs” for “over 20 mins”
Procedure, shortened: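 Singlet oxygen luminescence at 1270 nm from a 2 µM solution compared against TMPyP (0.5 µM) as reference, relating absorbed energy to emission; excitation at 405 nm with a tunable laser at 107, 162, 255 and 283 mW for 50 s each.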

[13] = test system: Escherichia coli; test: Photodynamic antibacterial activity against Escherichia coli ATCC 25922 assessed as CFU log reduction at 10 uM irradiated for 5 to 25 mins in presence of LED light at 33.8 J/cm2 and measured after 24 hrs relative to control; format: functional
Procedure, shortened: (§4)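 E. coli ATCC25922 grown overnight at 37 °C (175 rpm) in Todd-Hewitt broth + 0.3% yeast extract, diluted to A 0.05, grown 2 h (A600 0.3–0.45), pelleted and resuspended in DPBS; incubated with photosensitizer 5 or 25 min at 37 °C, illuminated with 435 nm LED array (9.4 mW/cm², 33.8 J/cm²) while shaken; serial dilutions plated, CFU counted after overnight 37 °C. Log reduction versus untreated, unilluminated control; ≥3 biological replicates; detection limit 10 CFU/mL.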

[14] = test system: Escherichia coli; test: Photodynamic antibacterial activity against Escherichia coli ATCC 25922 assessed as CFU log reduction irradiated for 1.5 mins in presence of 0.85 J/cm2 and measured after 24 hrs; format: functional; details: ATCC 25922, light or radiation study, read-out: MBC99.9
[15] = test system: Escherichia coli; test: Photodynamic antibacterial activity against Escherichia coli ATCC 25922 assessed as CFU log reduction at 10 uM irradiated for 2.5 mins in presence of 1.41 J/cm2 and measured after 24 hrs; format: functional
[16] = Aggregating behavior of compound up to 1 mM by UV-Vis spectroscopic analysis; format: physicochemical
Procedure, shortened: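 UV-Vis absorption spectra in H2O over 100–1000 µM; dimerization judged from spectral changes within error margins.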

[17] = Half life of compound in water at 10 uM in presence of LED illumination at 9.4 mW/cm'2 by UV/VIS/NIR spectrometer; format: physicochemical; procedure, shortened: as §3
[18] = Photodegradation of compound in water at 10 uM in presence of LED illumination at 16.9 J/cm'2 for 30 mins by UV/VIS/NIR spectrometer; format: physicochemical; details: read-out: Drug degradation; procedure, shortened: as §3
[19] = test system: Escherichia coli; test: Photodynamic antibacterial activity against Escherichia coli ATCC 25922 assessed as CFU log reduction irradiated for 5 to 25 mins in presence of LED light at 33.8 J/cm2 and measured after 24 hrs; format: functional; details: ATCC 25922, light or radiation study, read-out: MBC99.9; procedure, shortened: as §4
[20] = Stability of compound in DMSO-d6 at 10 mM incubated up to 130 degC measured after > 10 mins by NMR method; format: physicochemical; details: 10000 µM
Procedure, shortened: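 1H NMR at 10 mM heated stepwise from room temperature through 40–130 °C in 10 °C steps, then cooled back to room temperature; aggregation/stability judged from aromatic-region shifts; external TMS reference, 400 MHz.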

logD at 10 min, 50 µM [4] | degraded at 10 min, 10 µM [10] [%] | SMILES | Activity [12] [%] | further results
-1.2 | < 10 | COc1cc(/C=C/C(=O)CC(=O)/C=C/c2ccc(OCCN)c(OC)c2)ccc1OCCN.Cl.Cl | < 1 | Stability [5]: Stable; Stability [6]: Unstable; Activity [7]: Active; Activity [8]: 0.5 deltalog10CFU/ml; log reduction [9]: 5.2 log10 CFU/mL; Activity [11]: Non-Toxic
-0.6 | < 10 | Cl.Cl.NCCCOc1ccc(/C=C/C(=O)CC(=O)/C=C/c2ccc(OCCCN)c(OCc3ccccc3)c2)cc1OCc1ccccc1 | < 1 | 
-1.1 | < 10 | COc1cc(OCCN)ccc1/C=C/C(=O)CC(=O)/C=C/c1ccc(OCCN)cc1OC.Cl.Cl | < 1 | 
< -2 | < 10 | Cl.Cl.Cl.Cl.NCCOc1ccc(/C=C/C(=O)CC(=O)/C=C/c2ccc(OCCN)c(OCCN)c2)cc1OCCN | < 1 | Stability [5]: Stable; Activity [13]: 5 deltalog10CFU/ml; MBC [14]: 10 µM; Activity [15]: >5 deltalog10CFU/ml; Stability [6]: Unstable; Activity [16]: Active; half-life at 10 µM [17]: 1 h; Activity [8]: 1 deltalog10CFU/ml; log reduction [9]: 5.3 log10 CFU/mL; degraded at 0.5 h, 10 µM [18]: 20%; Activity [11]: Non-Toxic; MBC [19]: 5 µM
-1.6 | < 10 | COc1cc(/C=C/C(=O)CC(=O)/C=C/c2ccc(OCCOCCN)c(OC)c2)ccc1OCCOCCN.Cl.Cl | < 1 | 
-0.8 | < 10 | Cc1cc(/C=C/C(=O)CC(=O)/C=C/c2ccc(OCCN)c(C)c2)ccc1OCCN.Cl.Cl | < 1 | Stability [20]: Stable

The remaining lines, values behind:

SMILES | logD at 10 min, 50 µM [4] | degraded at 10 min, 10 µM [10] [%] | Activity [12] [%] | further results
COc1cc(/C=C/C(=O)CC(=O)/C=C/c2ccc(O)c(OC)c2)ccc1O [CURCUMIN] |  |  |  | Activity [1]: 0.3 deltalog10CFU/ml; Activity [2]: inactive
CC(C)=O [ACETONE] |  |  |  | Drug metabolism [3]: Metabolite_Detected
Cl.Cl.Cl.Cl.Cl.Cl.NCCOc1cc(/C=C/C(=O)CC(=O)/C=C/c2cc(OCCN)c(OCCN)c(OCCN)c2)cc(OCCN)c1OCCN | < -2 | < 10 | < 1 | 
COc1cc(C=O)ccc1O [VANILLIN] |  |  |  | Drug metabolism [3]: Metabolite_Detected
Cl.Cl.NCCOc1ccc(/C=C/C(=O)CC(=O)/C=C/c2ccc(OCCN)cc2)cc1 | -0.9 | < 10 | < 1 | 
